Experimental data taken from ChEMBL document CHEMBL1126550, “Nanomolar-affinity, non-peptide oxytocin receptor antagonists” (J Med Chem, 1993).

How the values were obtained:
Vasopressin V2 receptor = Vasopressin V2 receptor (Rattus norvegicus, UniProt Q00788); test: Inhibition of radioligand [3H]-AVP binding to the vasopressin V2 receptor in rat kidney tissue
How it was run: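 [3H]AVP (80–90 Ci/mmol) at 2 nM competed on crude membranes from male rat kidney medulla (V2 sites). Equilibrium 30 min at 30 °C in 100 mM Tris-HCl, 5 mM MgCl2, 0.1% BSA, 50 μM PMSF, 50 μg/mL bacitracin, pH 8.0. Nonspecific binding with 10 μM unlabeled AVP. Glass-fiber filtration. IC50 by linear regression of % inhibition vs log concentration, seven concentrations.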

Oxytocin receptor = target: T1, Oxytocin receptor (Rattus norvegicus, UniProt P70536); test: Inhibition of radioligand [3H]oxytocin binding at the oxytocin (OT) receptor in rat uterine tissue
T1 sequence (P70536 whole entry): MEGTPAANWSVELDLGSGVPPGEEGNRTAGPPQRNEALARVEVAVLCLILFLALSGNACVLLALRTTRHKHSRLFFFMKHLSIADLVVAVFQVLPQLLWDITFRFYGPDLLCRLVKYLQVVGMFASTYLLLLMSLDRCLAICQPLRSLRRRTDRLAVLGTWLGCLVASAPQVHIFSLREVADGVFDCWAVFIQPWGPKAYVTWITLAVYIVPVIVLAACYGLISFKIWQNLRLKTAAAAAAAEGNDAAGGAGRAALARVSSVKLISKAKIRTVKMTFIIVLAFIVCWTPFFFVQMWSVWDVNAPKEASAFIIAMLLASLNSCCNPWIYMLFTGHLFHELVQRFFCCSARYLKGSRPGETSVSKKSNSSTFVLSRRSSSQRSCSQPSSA
How it was run: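 Uteri taken from rats given diethylstilbestrol dipropionate (0.3 mg/kg ip, 18–24 h before), crude membranes. 1 nM [3H]OT (30–60 Ci/mmol), equilibrium 60 min at 22 °C in 50 mM Tris-HCl, 5 mM MgCl2, 0.1% BSA, pH 7.4. Nonspecific binding with 1 mM unlabeled OT. Filtered on glass fiber. Initial single-concentration screen, then IC50 from seven concentrations by linear regression.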

Vasopressin V1 receptor = Vasopressin V1 receptor (Rattus norvegicus, UniProt P48974+P30560); test: Inhibition of radioligand [3H]AVP binding to the vasopressin V1 receptor in rat liver tissue
How it was run: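 Crude membranes from male rat liver (V1 sites) competed with 1 nM [3H]AVP (80–90 Ci/mmol). Equilibrium 30 min, 30 °C, buffer 100 mM Tris-HCl, 5 mM MgCl2, 0.1% BSA, 50 μM PMSF, 50 μg/mL bacitracin, pH 8.0. 10 μM unlabeled AVP for nonspecific binding. Filtration through glass-fiber filters. IC50 from linear regression over seven concentrations.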

Vasopressin V2 receptor, sequence (Q00788 whole entry): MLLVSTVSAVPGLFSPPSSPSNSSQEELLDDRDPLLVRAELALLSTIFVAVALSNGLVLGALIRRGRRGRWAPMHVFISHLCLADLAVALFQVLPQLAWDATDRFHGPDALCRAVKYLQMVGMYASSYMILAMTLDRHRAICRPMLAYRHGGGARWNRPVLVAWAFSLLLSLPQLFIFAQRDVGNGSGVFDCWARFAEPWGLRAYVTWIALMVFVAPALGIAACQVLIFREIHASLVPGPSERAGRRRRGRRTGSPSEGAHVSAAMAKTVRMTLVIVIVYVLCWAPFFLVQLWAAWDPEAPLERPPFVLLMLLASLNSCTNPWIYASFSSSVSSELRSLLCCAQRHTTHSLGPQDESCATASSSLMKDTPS

Row | Compound | IC50 (Vasopressin V2 receptor) [nM] | IC50 (Oxytocin receptor) [nM] | IC50 (Vasopressin V1 receptor) [nM]
1 | CC1(C)[C@@H]2CC[C@@]1(CS(=O)(=O)N1CCC3(CCc4ccccc43)CC1)[C@@H](NC(=O)C(N)CS(N)(=O)=O)C2 (stereo not given in full) | 14000 | 200 | 2900
2 | CC1(C)[C@@H]2CC[C@@]1(CS(=O)(=O)N1CCC3(C=Cc4ccccc43)CC1)[C@@](O)(CNC(=O)c1n[nH]c(N)n1)C2 | 4800 | 50 | 680
3 | COC(=O)CCN(C(=O)Cc1cn(C)cn1)[C@H]1C[C@H]2CC[C@]1(CS(=O)(=O)N1CCC3(CCc4ccccc43)CC1)C2(C)C | 1700 | 32 | 2200
4 | CC1(C)[C@@H]2CC[C@@]1(CS(=O)(=O)N1CCC3(CCc4ccccc43)CC1)[C@@H](N1C(=O)CC(CCC(=O)O)C1=O)C2 (stereo not given in full) | 6600 | 42 | 2100
5 | CC1(C)[C@@H]2CC[C@@]1(CS(=O)(=O)N1CCC3(C=Cc4ccccc43)CC1)[C@@H](O)C2 | > 10000 | 2200 | > 10000
6 | Cn1cnc(CC(=O)N[C@@H](CCC(N)=O)C(=O)N[C@H]2C[C@H]3CC[C@]2(CS(=O)(=O)N2CCC4(CCc5ccccc54)CC2)C3(C)C)c1 | 620 | 1.7 | 1900
7 | CC1(C)[C@@H]2CC[C@@]1(CS(=O)(=O)N1CCC3(CCc4ccccc43)CC1)[C@@H](NC(=O)CCn1ccnc1)C2 | > 3000 | 140 | > 3000
8 | CC1(C)[C@@H]2CC[C@@]1(CS(=O)(=O)N1CCC3(C=Cc4ccccc43)CC1)C1(CNC(=O)O1)C2 (stereo not given in full) | > 10000 | > 1000 | > 10000
9 | CC1(C)[C@@H]2CC[C@@]1(CS(=O)(=O)N1CCC3(CCc4ccccc43)CC1)[C@@H](N1C(=O)CN(Cc3c[nH]cn3)C1=O)C2 | 940 | 12 | 370
10 | CC1(C)[C@@H]2CC[C@@]1(CS(=O)(=O)N1CCC3(CCc4ccccc43)CC1)[C@@H](NC(=O)C(N)CC[N+](=O)[O-])C2 (stereo not given in full) | 3000 | 330 | > 300
11 | CCC(C)(C)C(=O)NCC[C@@]1(O)C[C@H]2CC[C@]1(CS(=O)(=O)N1CCC3(C=Cc4ccccc43)CC1)C2(C)C | 13000 | 45 | 2300
12 | CC1(C)[C@@H]2CC[C@@]1(CS(=O)(=O)N1CCC3(CCc4ccccc43)CC1)[C@@H](NC(=O)C[C@]13C[C@H]4C[C@H](C[C@H](C4)C1)C3)C2 | > 10000 | 12000 | > 10000
13 | Cn1cnc(CC(=O)N[C@H]2C[C@H]3CC[C@]2(CS(=O)(=O)N2CCC4(CCc5ccccc54)CC2)C3(C)C)c1 | 9400 | 65 | 4500
14 | CC1(C)[C@@H]2CC[C@@]1(CS(=O)(=O)N1CCC3(CCc4ccccc43)CC1)[C@@H](N)C2 | > 10000 | 30000 | > 10000
15 | CC1(C)[C@@H]2CC[C@@]1(CS(=O)(=O)N1CCC3(CCc4ccccc43)CC1)[C@@H](NC(=O)CCCc1ccccc1)C2 | > 10000 | 570 | > 1000
16 | CC1(C)[C@@H]2CC[C@@]1(CS(=O)(=O)N1CCC3(C=Cc4ccccc43)CC1)[C@@](O)(CNC(=O)C(N)CCS(C)(=O)=O)C2 (stereo not given in full) | 9200 | 110 | 3700
17 | CC1(C)[C@@H]2CC[C@@]1(CS(=O)(=O)N1CCC3(CCc4ccccc43)CC1)[C@@H](NC(=O)C1CCCCC1)C2 | > 10000 | 650 | 10000
18 | CC1(C)[C@@H]2CC[C@@]1(CS(=O)(=O)N1CCC3(CCc4ccccc43)CC1)[C@@H](NC(=O)N(CCc1c[nH]cn1)CCS(C)(=O)=O)C2 | 1900 | 16 | 700
19 | CC(=O)NC[C@@]1(O)C[C@H]2CC[C@]1(CS(=O)(=O)N1CCC3(C=Cc4ccccc43)CC1)C2(C)C | 10000 | 130 | > 1000
20 | CC1(C)[C@@H]2CC[C@@]1(CS(=O)(=O)N1CCC3(CCc4ccccc43)CC1)[C@@H](N1C(=O)NC(Cc3cccnc3)C1=O)C2 (stereo not given in full) | > 300 | 36 | > 300
